Experimental data of several laboratories.
Compare with care: the assays were run in different laboratories.
Target: Serine/threonine-protein kinase Chk1 (CHEK1, Homo sapiens, UniProt O14757)
Mode: inhibitor
Sequence (O14757 1-476, as in one of the studies): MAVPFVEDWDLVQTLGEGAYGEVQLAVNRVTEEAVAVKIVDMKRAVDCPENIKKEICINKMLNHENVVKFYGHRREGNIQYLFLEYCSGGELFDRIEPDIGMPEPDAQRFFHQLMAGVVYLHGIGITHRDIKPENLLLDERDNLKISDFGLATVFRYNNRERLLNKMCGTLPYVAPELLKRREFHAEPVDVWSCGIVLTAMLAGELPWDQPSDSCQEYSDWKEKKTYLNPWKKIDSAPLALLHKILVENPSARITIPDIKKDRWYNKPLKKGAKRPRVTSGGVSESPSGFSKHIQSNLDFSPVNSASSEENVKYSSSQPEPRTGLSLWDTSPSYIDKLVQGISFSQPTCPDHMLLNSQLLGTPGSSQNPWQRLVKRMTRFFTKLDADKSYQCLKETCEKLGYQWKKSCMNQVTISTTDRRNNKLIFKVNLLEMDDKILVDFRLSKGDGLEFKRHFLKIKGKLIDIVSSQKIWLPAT

| SMILES | assay | test system | setting | inhibition [%] |
| --- | --- | --- | --- | --- |
| CCOc1cc(-c2nncn2C)ccc1Nc1ncc2cc(C)nc(NCC(C)(C)C)c2n1 | enzyme activity, FRET | – | 1 µM | < 15 |
| CS(=O)(=O)Nc1cccc(-c2csc(NC(=O)CSc3nc4nccnc4c(=O)n3CCc3ccccc3)n2)c1 | enzyme activity | – | 10 µM | -3 |
| CCN1CCN(Cc2ccc(NC(=O)c3ccc(C)c(/C=C/c4cnc5[nH]ccc5c4OC)c3)cc2C(F)(F)F)CC1 | target engagement in cells, chemoproteomics | A-375 | 50 nM | -118 |
| CCCCNc1ncc2c(-c3ccc(F)cc3)nn(C[C@H]3CC[C@H](N)CC3)c2n1 | target engagement in cells, chemoproteomics | – | 20 mM | -8.8 |
| CN(C)C1CCN(CC#Cc2nn(C3CCCC3)c3nc(NCc4ccccc4)ncc23)C1 (centres unmarked) | enzyme activity, FRET | – | 1 µM | -5 |
| CSc1nc(C)c(-c2ccnc(Nc3ccc(N4CCOCC4)cc3)c2)[nH]1 | enzyme activity | – | 10 µM | 12.4 |
| Cc1ncc([N+](=O)[O-])n1C(=NO)c1ccccc1C(F)(F)F | enzyme activity | – | 10 µM | 19.2 |
| CNC(=O)c1cc(Oc2ccc(NC(=O)Nc3ccc(Cl)c(C(F)(F)F)c3)cc2)ccn1 | enzyme activity | – | 10 µM | -27 |
| CNCc1ccc(-c2cc(-c3nc(-c4ccc(S(=O)(=O)C(C)C)cc4)cnc3N)on2)cc1 | enzyme activity | – | 0.4 µM | 15 |
| COc1cc2ncnc(Nc3ccc(Oc4ccccc4)cc3C)c2cc1OC | enzyme activity | – | 1 µM | 6 |
| COc1cccc2c(NCc3ccccc3)nc(-n3c(N)nc4ccccc43)nc12 | target engagement in cells, chemoproteomics | – | 20 mM | -4.2 |
| CCN1CCN(Cc2ccc(NC(=O)c3ccc(C)c(Oc4ccnc5[nH]ccc45)c3)cc2C(F)(F)F)CC1 | target engagement in cells, chemoproteomics | A-375 | 50 nM | -156 |
| Cc1ccc(Nc2nccc(N(C)c3ccc4c(C)n(C)nc4c3)n2)cc1S(N)(=O)=O | enzyme activity | – | 10 µM | -6 |
| CNc1cccc2cc(C(=O)Nc3ccc(C(=O)O)cc3)c(=O)[nH]c12 | enzyme activity | – | 10 µM | -1.6 |
